# Bioassay records: PubChem BioAssay, several laboratories
# Hits are enriched below; roughly 2.2% of the tested compounds scored in any of these assays.
# HKDC1 inh – inhibitors of human hexokinase HKDC1 | recombinant HKDC1, G6PDH/diaphorase resazurin coupled fluorescence | inhibition, % at 20 µM | hit rate 0.16% among 340,000 | AID 493160;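 active = inhibition above about 35% when tested at 20 µM, limit read from the data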;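 note: plate controls were DMSO wells with enzyme for no effect and DMSO wells lacking enzyme for full effect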
# Target sequence (Q2TB90 whole entry, looked up): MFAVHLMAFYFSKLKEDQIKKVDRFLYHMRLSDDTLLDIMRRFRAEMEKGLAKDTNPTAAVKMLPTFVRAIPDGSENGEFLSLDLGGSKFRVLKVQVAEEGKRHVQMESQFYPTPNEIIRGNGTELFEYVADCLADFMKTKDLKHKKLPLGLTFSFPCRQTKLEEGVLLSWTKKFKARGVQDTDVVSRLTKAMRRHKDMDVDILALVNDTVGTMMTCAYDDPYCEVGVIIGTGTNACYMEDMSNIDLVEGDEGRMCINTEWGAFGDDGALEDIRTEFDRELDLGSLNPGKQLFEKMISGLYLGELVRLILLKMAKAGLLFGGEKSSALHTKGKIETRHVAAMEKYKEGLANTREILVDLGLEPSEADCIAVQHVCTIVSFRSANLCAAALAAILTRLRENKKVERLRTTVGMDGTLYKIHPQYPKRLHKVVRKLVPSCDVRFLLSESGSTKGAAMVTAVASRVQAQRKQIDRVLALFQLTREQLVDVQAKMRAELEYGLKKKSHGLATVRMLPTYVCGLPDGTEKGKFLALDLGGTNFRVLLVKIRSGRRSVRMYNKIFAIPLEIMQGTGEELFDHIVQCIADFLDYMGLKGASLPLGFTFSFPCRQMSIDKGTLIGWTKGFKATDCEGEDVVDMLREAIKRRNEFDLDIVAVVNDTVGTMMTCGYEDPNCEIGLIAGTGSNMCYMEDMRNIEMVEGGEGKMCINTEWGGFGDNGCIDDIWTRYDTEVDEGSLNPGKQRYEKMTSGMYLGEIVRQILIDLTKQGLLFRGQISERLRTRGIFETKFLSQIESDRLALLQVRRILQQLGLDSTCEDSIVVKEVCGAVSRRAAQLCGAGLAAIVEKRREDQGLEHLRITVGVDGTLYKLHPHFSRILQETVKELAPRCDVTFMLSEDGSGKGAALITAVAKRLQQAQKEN
#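 Test system: HK5 enzyme. Quantity: 5 µg/mL HK5 final. Reagent: glucose and ATP substrates. Schedule: 90 min reaction incubation at room temperature, dark. Technique: resazurin-to-resorufin fluorescence via G6PDH and diaphorase coupling, 525/613 nm. Control set: DMSO wells with and without enzyme mix.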
# ABHD5-PLIN5 inh – ABHD5-PLIN5 protein interaction inhibition. hit rate 0.78% among 360,000. AID 602281. Split G. princeps luciferase complementation, luminescence, 4 h. Q00G26+Q8WTS1. inhibition, % at 4 µM;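 active = inhibition above the mean inhibition across every tested compound plus 3 SD, cut at about 22% in these data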;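 note: 0% = DMSO only wells and the 100% control is not disclosed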
# PfGluPho inh – PfG6PD (Plasmodium falciparum) enzyme inhibition; AID 504690; hit rate 0.78% among 350,000; PfGluPho enzyme, NADPH resazurin-diaphorase fluorescence; inhibition, % at 20 µM;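 active = inhibition reaching at least a set limit at 20 µM in the primary screen, cut at about 59% in these data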;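 note: 0% = DMSO wells with substrate and 100% = DMSO wells lacking glucose-6-phosphate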
# Granule exo inh – lytic granule exocytosis inhibition. TALL-104 LAMP-1 surface exposure, flow cytometry; cells stimulated with thapsigargin and PMA. inhibition, % at 10 µM. hit rate 0.66% among 360,000. AID 651702;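 active = inhibition above about 55%, limit read from the data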
# PfG6PD confirm – confirmation of Plasmodium falciparum G6PD inhibitors; shares compounds with PfGluPho inh; recombinant PfGluPho, NADPH-diaphorase-resazurin fluorescence; inhibition, % at 20 µM; hit rate 34% among 2,400; AID 504753;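 active = inhibition of at least 50% at 20 µM in any single replicate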;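 note: 0% = DMSO with substrate and 100% = DMSO lacking glucose-6-phosphate substrate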
# Diaphorase 10uM – inhibits diaphorase or oxidizes, flagging false PfG6PD hits; shares compounds with PfGluPho inh; diaphorase-coupled resazurin reduction, fluorescence, NADPH 10 uM; inhibition, % at 20 µM; hit rate 39% among 820; AID 504862;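 active = average inhibition reaching 50% or more with the compound at 20 µM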;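 note: resorufin red fluorescence formed as diaphorase reduces resazurin using NADPH; 0% = DMSO with enzyme and 100% = DMSO without enzyme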
# Diaphorase 30uM – diaphorase inhibition or oxidation at 30 uM NADPH | inhibition, % at 20 µM | Diaphorase/resazurin coupled assay, resorufin fluorescence | hit rate 29% among 820 | shares compounds with PfGluPho inh;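 active = inhibition averaging 50% or more, tested at 20 µM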;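 note: 0% = DMSO with enzyme and 100% = DMSO wells lacking diaphorase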
# * hit, by the source's call; / = no result shown.
SMILES,HKDC1 inh,ABHD5-PLIN5 inh,PfGluPho inh,Granule exo inh,PfG6PD confirm,others
CCC(=O)Nc1c(C#N)c2nc3ccccc3nc2n1-c1ccc(C)cc1,17.7,-3.5,11.6,3.3,/,
CC(C)OCCCn1c(SCC(=O)Nc2ccccc2C(F)(F)F)nc2nccnc2c1=O,-2.9,-1.2,1.1,-5.8,/,
Cn1cc(CC(=O)NCc2ccc(F)cc2)c2ccccc21,-4.2,3.9,19.1,3.0,/,
Brc1cc2[nH]cnc2c2ccccc12,21.3,5.6,59.3*,2.2,50.4*,Diaphorase 10uM=28.9;Diaphorase 30uM=28.1
Cn1cc(S(=O)(=O)Cc2ccc(F)cc2)c2ccccc21,1.6,3.0,102.6*,5.5,62.3*,Diaphorase 10uM=68.9*;Diaphorase 30uM=51.1*
Cc1ccccc1NS(=O)(=O)c1cccc2nsnc12,-2.0,7.6,0.9,-6.2,/,
O=C1COc2ccc(-c3csc(NCCc4ccccc4)n3)cc2N1,-6.6,0.3,61.4*,-2.1,9.2,
Cc1ccc(NC(=O)c2ccccc2)cc1,-0.5,5.6,7.8,0.4,/,
N#CCC(=O)N/N=C/c1ccc(OCC(=O)Nc2ccc(F)cc2)cc1,15.2,-3.9,-15.3,-0.5,/,
C(=N\n1cnnc1)/c1cccc(OCCOc2ccccc2)c1,7.1,-2.8,6.8,0.0,/,
COc1ccc(CN2CCC(Cc3ccccc3)CC2)cc1OC,-1.2,3.5,8.5,28.2,/,
O=C(CSc1nnc(SCc2ccccc2Cl)s1)N/N=C/c1c[nH]c2ccccc12,-4.3,-3.4,88.8*,-0.9,37.2,
COc1ccccc1CN1C(=O)C(C)ON=C1c1ccccc1F (configuration not stated),/,5.1,/,-2.7,/,
COc1cccc(C(=O)Nc2sc3c(c2C(=O)O)CCCC3)c1,7.3,0.6,87.6*,5.0,41.2,
O=C(Nc1cccc(Br)c1)c1cc2ccccc2o1,-4.7,-6.1,97.2*,-2.6,33.6,
O=c1[nH]c(=S)[nH]c2c1C(c1ccc(F)cc1)OC(C1CCCCC1)C2 (configuration not stated),/,-13.6,/,3.6,/,
CC1(OC(=O)CCc2ccccc2)C(=O)C=C2C=C(c3ccc(C#N)cc3)N(CCc3c[nH]c4ccccc34)C=C2C1=O (configuration not stated),29.7,-18.3,78.9*,1.4,27.4,
O=C(O)CSc1nnc(-c2ccccc2Br)n1-c1cccc(C(F)(F)F)c1,-14.0,-1.1,7.5,0.6,/,
CC(C)c1cccc(-c2ccc3c(c2)S(=O)(=O)c2cccc(C(=O)NCc4ccco4)c2C3=O)c1,5.4,21.0,2.3,-0.8,/,
Nc1nc(-c2ccc3c(c2)NC(=O)CO3)cs1,-5.8,0.0,3.4,-0.4,/,
Cc1cc(NC(=O)C2CC(=O)N(c3cccc(Cl)c3)C2)no1 (configuration not stated),-1.3,-8.5,-19.7,-9.0,/,
Cc1ccc(C(=O)/C=C/C(=O)c2ccc(C)cc2)cc1,15.8,23.0*,76.1*,19.0,51.1*,Diaphorase 10uM=-26.2;Diaphorase 30uM=-28.2
O=S(=O)(Nc1cccc2ncccc12)c1cccs1,18.9,-0.7,98.8*,-1.2,61.2*,Diaphorase 10uM=61.5*;Diaphorase 30uM=56.4*
COc1ccc2cc(CN(Cc3ccco3)C(=S)NCC3CCCO3)c(=O)[nH]c2c1 (configuration not stated),-4.6,5.1,66.7*,-6.6,14.1,
CN(C)c1ccc(/C=C/c2ccc3c4ccccc4ccc3[n+]2-c2ccccc2)cc1,26.2,36.8*,65.6*,-28.2,68.4*,Diaphorase 10uM=-16.0;Diaphorase 30uM=-3.7
SMILES,HKDC1 inh,ABHD5-PLIN5 inh,PfGluPho inh,Granule exo inh,PfG6PD confirm,others
CC(C(=O)Nc1cc([N+](=O)[O-])ccc1Cl)N1CCN(c2ccc(O)cc2)CC1 (configuration not stated),6.5,7.6,59.5*,-0.1,28.8,
CC(C)c1cc2c(c(O)c1O)[C@@]13CCCC(C)(C)C1CC2OC3=O (some centres not stated),9.2,-3.1,67.1*,-4.4,50.7*,Diaphorase 10uM=-16.1;Diaphorase 30uM=-23.8
CCOC(=O)/C(=N/Nc1ccc(OC)cc1)N1CCCc2ccccc21,4.2,4.2,111.7*,2.9,58.2*,Diaphorase 10uM=55.8*;Diaphorase 30uM=50.7*
Cc1ccc(C)n1-c1ccc(N(C)C)cc1,4.9,-3.8,62.8*,1.5,0.1,
NC(=O)CSc1nnc(Cc2ccc3c(c2)OCO3)o1,0.6,-0.6,-13.5,-0.7,/,
COc1cc(C(=O)Nc2ccc(Cl)c(C(F)(F)F)c2)cc(OC)c1OC,21.3,-2.8,13.7,4.3,/,
Nc1c(C(=O)NCc2ccco2)sc2nc(N3CCOCC3)c3c(c12)CCCC3,8.7,-2.5,66.3*,-3.5,-0.7,
COc1cccc(C(=O)Nc2sc3c(c2C#N)CCN(C(C)=O)C3)c1,-6.8,0.6,60.5*,-2.5,35.7,
Oc1ccc(Nc2ccc3ccccc3c2)cc1,19.9,-37.7,63.1*,43.2,29.4,
Cc1ccc(C)c(NC(=S)N(C)CCO)c1,-10.5,-2.4,0.8,0.2,/,
CC(C(=O)NCC(=O)Nc1ccc(F)c(F)c1F)N1CCN(c2ccc(O)cc2)CC1 (configuration not stated),9.6,4.4,69.8*,-12.5,43.4,
COc1ccc(-n2c(=S)[nH]c3c(sc(=S)n3-c3ccccc3)c2=O)c(OC)c1,-13.3,-4.3,88.5*,4.8,61.5*,Diaphorase 10uM=-2.9;Diaphorase 30uM=4.2
Brc1ccc(-c2csc(NNC3=NCCCCC3)n2)cc1,-1.4,-10.8,37.1,16.9,/,
O=C(/C=C/c1ccco1)OCC(=O)c1ccc(OC(F)F)cc1,-5.0,5.2,12.4,-4.4,/,
NC(=O)CSc1nnc(-c2ccccc2Br)n1-c1cccc(C(F)(F)F)c1,-5.2,-2.1,69.1*,1.2,59.3*,Diaphorase 10uM=59.5*;Diaphorase 30uM=54.7*
CC(C)=CCOc1c2ccoc2c(OCC=C(C)C)c2oc(=O)ccc12,15.9,-3.6,128.3*,3.1,70.8*,Diaphorase 10uM=63.2*;Diaphorase 30uM=59.1*
CCN(CC)C(=S)SC1CCCCN(C(=O)c2ccc(F)cc2)C1=O (configuration not stated),-1.8,3.0,3.8,-3.8,/,
COc1ccccc1NC(=O)c1ccc2[nH]c(C)c(C)c2c1,-4.0,-7.5,81.2*,-10.9,32.3,
CCOC(=O)C1=C(CNCc2ccc(F)cc2)NC(=O)NC1c1cccc([N+](=O)[O-])c1 (configuration not stated),5.1,2.9,8.3,-2.6,/,
O=C(NCCCN1CCCC1=O)C1CCN(S(=O)(=O)c2cccc(C(F)(F)F)c2)CC1,-6.6,4.2,-3.6,0.2,/,
O=C(CCn1c(=S)oc2ccccc21)Nc1cc([N+](=O)[O-])ccc1F,-2.1,-3.9,5.0,0.9,/,
CCN(CC)C(=O)c1sc2nc(N3CCOCC3)c3c(c2c1N)CCCC3,8.3,-1.6,76.3*,12.2,9.8,
N#CCCn1cc(C(=O)CN2C(=O)C(=O)N(C3CCCC3)C2=O)c2ccccc21,-2.1,-10.8,4.3,2.7,/,
